Measurements collected from several papers.
Lines come from different studies, so protocols differ.
FLT3: Receptor-type tyrosine-protein kinase FLT3 (FLT3, Homo sapiens, UniProt P36888)
FLT3 D835Y: Receptor-type tyrosine-protein kinase FLT3 (FLT3, Homo sapiens, UniProt P36888, D835Y)
FLT3 F691L/ITD: Receptor-type tyrosine-protein kinase FLT3 (FLT3, Homo sapiens, UniProt P36888, F691L/ITD)
FLT3 N841I: Receptor-type tyrosine-protein kinase FLT3 (FLT3, Homo sapiens, UniProt P36888, N841I)
FLT3 R834Q: Receptor-type tyrosine-protein kinase FLT3 (FLT3, Homo sapiens, UniProt P36888, R834Q)

Cc1ccc(C(=O)Nc2ccc(CN3CCN(C)CC3)c(C(F)(F)F)c2)cc1C#Cc1cnc2cccnn12
remaining activity (FLT3; enzyme activity, inhibitor; 23.5 nM): 58%

COc1cc(-c2cn(C3CCc4c(F)cccc4N(CC(F)(F)F)C3=O)nn2)ccc1-n1cnc(C)c1 (stereo not shown)
remaining binding (Receptor-type tyrosine-protein kinase FLT3 (FLT3, Homo sapiens, UniProt P36888, D835V); cell-free assay, competition with immobilised ligand; 1 µM): 97%

CN(C)c1nccc(-c2cnc3ncccn23)n1
remaining binding (FLT3 D835Y; binding; 1 µM): 78%

Cc1ccc(C(=O)NCc2ccsc2)cc1C#Cc1cn(C(C)C)c2ncnc(N)c12
activity vs control (FLT3 D835Y; enzyme activity, inhibitor; 1 µM): 118%

CC(=O)Nc1c(C(C)=O)c(=O)n(C)c2nc(-c3ccc(Cl)cc3Cl)c(-c3ccc(Cl)cc3)cc12
remaining binding (FLT3 F691L/ITD; cell-free assay, competition with immobilised ligand; 1 µM): 100%

F[C@@H]1CCN(c2nccc(-c3cnn4ncccc34)n2)C1
remaining binding (FLT3 N841I; binding; 1 µM): 100%

N#Cc1ccc(Nc2ccc3[nH]c(=O)[nH]c3c2)c(Cl)c1
remaining binding (FLT3 D835Y; cell-free assay, competition with immobilised ligand; 1 µM): 94%

Oc1cccc(-c2nc(N3CCOCC3)c3oc4ncccc4c3n2)c1
remaining signal (FLT3; cell-free assay; 0.5 µM): 87.1%

CC(=O)N1CCC(c2ccc(C(=O)NC(=N)N)cc2C(F)(F)F)CC1
remaining binding (FLT3; cell-free assay, competition with immobilised ligand; 1 µM): 100%

C[C@H]1CCN(c2nccc(-c3cnn4ncccc34)n2)C1
remaining binding (FLT3 D835Y; binding; 1 µM): 81%

O=C(Nc1cnn(-c2csc(C(=O)NC3COC3)c2)c1)Nc1ccccc1Cl
remaining activity (FLT3; enzyme activity, inhibitor; 5 µM): 89.7%

CCCCN(CCCC)C(=O)CN1C[C@@H](c2cc(OC)c3c(c2)OCO3)[C@H](C(=O)O)[C@H]1CC(C)(C)CCC
remaining binding (Receptor-type tyrosine-protein kinase FLT3, autoinhibited (FLT3, Homo sapiens, UniProt P36888); cell-free assay, competition with immobilised ligand; 1 µM): 97.4%

CN(C)c1nccc(-c2cnn3ncccc23)n1
remaining binding (FLT3; binding; 1 µM): 98%

O=C(c1ccc(Nc2ncc(Cl)c(-c3cc4ccccc4s3)n2)cc1)N1CCC(N2CCCC2)CC1
remaining binding (FLT3; binding, competition with immobilised ligand; 1 µM): 2.5%

Nc1ncnc2occ(-c3ccc(NC(=O)Nc4cc(C(F)(F)F)ccc4F)cc3)c12
remaining signal (FLT3 N841I; cell-free assay, inhibitor; 20 µM): 0.75%

O=C(NCCCN1CCOCC1)c1ccc(Nc2nccc(-c3cc4ccccc4s3)n2)cc1
remaining binding (FLT3 N841I; binding, competition with immobilised ligand; 1 µM): 9.2%

N[C@H]1CCN(c2nccc(-c3cnn4ncccc34)n2)C1
remaining binding (FLT3 R834Q; binding; 1 µM): 90%

Cc1cc(C)c(-n2ccn3nc(-c4cccnc4)cc23)cc1NC(=O)c1cc(C#N)cc(S(F)(F)(F)(F)F)c1
remaining binding (FLT3 R834Q; cell-free assay, competition with immobilised ligand; 0.1 µM): 62.3%

Cc1cnc(-c2ccc(-c3ccc(NC(=O)Nc4c(F)cc(F)cc4F)cc3F)c3c2C(=O)NC3)[nH]1
activity vs control (Receptor-type tyrosine-protein kinase FLT3 (FLT3, Homo sapiens, UniProt P36888, ITD); enzyme activity, inhibitor; 1 µM, 90 min): 1.6%

Cc1nc(N2CC[C@@H](O)C2)ncc1-c1cc(C(F)(F)F)cc2[nH]ncc12
remaining binding (FLT3 R834Q; binding, competition with immobilised ligand; 1 µM): 73%

CN(c1nccc(-c2cnn3ncccc23)n1)C1CC1
remaining binding (Receptor-type tyrosine-protein kinase FLT3 (FLT3, Homo sapiens, UniProt P36888, D835H); binding; 1 µM): 100%

O=C(NCCCN1CCOCC1)c1ccc(Nc2ncc(Cl)c(-c3ccc(Cl)s3)n2)cc1
remaining binding (FLT3 F691L/ITD; binding, competition with immobilised ligand; 1 µM): 5.1%
